Results on 25 compounds are retold here after ChEMBL document CHEMBL4699510, “Discovery of a series of ester-substituted NLRP3 inflammasome inhibitors” (Bioorg Med Chem Lett, 2020).

Data set [1] deals with NACHT, LRR and PYD domains-containing protein 3 (Homo sapiens, UniProt Q96P20). Kind of data set: Inhibition of NLRP3 in human PBMC cells assessed as inhibition of LPS and ATP-induced IL-1beta production. It counts as cell-based.
The nature of data set [2]: Inhibition of TNFalpha production in human PBMC.
Data set [3] is described as follows: Inhibition of IL-6 production in human PBMC.
The nature of data set [4]: Effective permeability of compound by PAMPA. It counts as ADME. The conditions noted are these: read-out: Peff.
Data set [5] can be described thus: Stability in human blood assessed as compound remaining measured after 1 hr. It counts as ADME, tissue-based. The conditions noted are these: read-out: Stabilty. The essentials: (§1)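 Compound incubated in whole blood (human or mouse) at 37° C for one hour; stability expressed as percentage of compound remaining.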
Data set [6] can be described thus: Stability in mouse blood assessed as compound remaining measured after 1 hr. The format is ADME, tissue-based. The conditions noted are these: read-out: Stabilty. The essentials:
as §1

A value given as a limit tells only on which side of the number the result lay.

Chain of NACHT, LRR and PYD domains-containing protein 3 (Q96P20 whole entry, the tested form may be a part): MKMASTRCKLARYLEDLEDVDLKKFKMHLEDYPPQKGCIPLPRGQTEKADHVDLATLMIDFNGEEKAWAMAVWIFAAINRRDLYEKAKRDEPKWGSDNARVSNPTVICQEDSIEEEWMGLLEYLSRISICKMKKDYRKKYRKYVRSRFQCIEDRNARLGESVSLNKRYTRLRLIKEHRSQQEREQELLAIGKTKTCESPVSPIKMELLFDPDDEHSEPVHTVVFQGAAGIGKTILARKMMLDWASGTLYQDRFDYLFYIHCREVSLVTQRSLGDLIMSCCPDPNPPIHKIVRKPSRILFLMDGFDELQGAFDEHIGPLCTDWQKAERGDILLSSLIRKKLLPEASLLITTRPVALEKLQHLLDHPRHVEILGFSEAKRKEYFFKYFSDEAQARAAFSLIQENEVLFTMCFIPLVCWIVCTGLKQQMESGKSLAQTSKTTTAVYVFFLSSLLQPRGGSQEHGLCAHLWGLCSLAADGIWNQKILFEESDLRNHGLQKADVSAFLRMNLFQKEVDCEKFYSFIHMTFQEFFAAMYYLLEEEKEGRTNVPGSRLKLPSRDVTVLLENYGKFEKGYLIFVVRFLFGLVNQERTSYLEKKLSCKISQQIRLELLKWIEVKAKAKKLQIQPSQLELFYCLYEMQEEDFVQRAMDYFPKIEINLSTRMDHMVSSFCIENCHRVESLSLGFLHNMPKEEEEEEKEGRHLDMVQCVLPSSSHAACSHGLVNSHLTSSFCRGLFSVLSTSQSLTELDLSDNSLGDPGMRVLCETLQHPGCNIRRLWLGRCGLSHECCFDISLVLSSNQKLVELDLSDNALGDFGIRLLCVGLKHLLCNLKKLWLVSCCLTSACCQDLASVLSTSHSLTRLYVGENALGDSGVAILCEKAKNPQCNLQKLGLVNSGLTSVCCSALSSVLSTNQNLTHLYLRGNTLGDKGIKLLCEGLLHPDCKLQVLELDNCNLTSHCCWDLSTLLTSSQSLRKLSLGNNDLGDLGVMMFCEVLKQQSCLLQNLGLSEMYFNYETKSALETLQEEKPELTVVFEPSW

Usually IC50 stands for the point on the concentration scale where inhibition reaches its midpoint. As for `CCOC(=O)CNC(=O)NC12CC3CC(CC(C3)C1)C2`, the IC50 in data set [1] was more than 20 µM.
Same read-out and setting: under `COC(=O)[C@@H](Cc1ccncc1)NC(=O)Nc1c2c(cc3c1CCC3)CCC2` stands more than 20 µM.
`CCOC(=O)CNC(=O)NC(c1ccccc1)c1ccccc1`: the IC50 in data set [1] is more than 20 µM.
Regarding `Cc1nnc(CNC(=O)Nc2c3c(cc4c2CCC4)CCC3)o1`, in data set [1], the IC50 was more than 20 µM.
`O=C(CNS(=O)(=O)c1ccccc1)Nc1c2c(cc3c1CCC3)CCC2`: in data set [1], the IC50 is more than 20 µM.
Still for that read-out and setting: next, `O=C(O)CC(=O)Nc1c2c(cc3c1CCC3)CCC2`: more than 20 µM; `COC(=O)CNC(=O)Nc1c(C(C)C)cccc1C(C)C`: more than 20 µM; `COC(=O)CC(=O)Nc1c2c(cc3c1CCC3)CCC2`: more than 20 µM.
Same read-out and setting: under `COC(=O)C(C)(C)NC(=O)Nc1c2c(cc3c1CCC3)CCC2` stands more than 20 µM.
For the compound `CC(C)(O)c1coc(S(=O)(=O)[N-]C(=O)Nc2c3c(cc4c2CCC4)CCC3)c1.[Na+]`, the IC50 in data set [2] and in data set [3] was more than 40 µM each time. For the same compound, the Papp in data set [4] is less than 0.0003 ×10⁻⁶ cm/s.
Regarding `CNC(=O)CNC(=O)Nc1c2c(cc3c1CCC3)CCC2`, the IC50 in data set [1] was more than 20 µM.
For the compound `Cc1nc(CNC(=O)Nc2c3c(cc4c2CCC4)CCC3)no1`, the IC50 in data set [1] was more than 20 µM.
As for `O=C(CS(=O)(=O)Nc1ccccc1)Nc1c2c(cc3c1CCC3)CCC2`, the IC50 in data set [1] is more than 20 µM.
On the same count and under the same terms, next, `COC(=O)C(CCc1ccccc1)NC(=O)Nc1c2c(cc3c1CCC3)CCC2` (stereo not drawn): more than 20 µM; `CCOC(=O)CNC(=O)Nc1c(C)cccc1C`: more than 20 µM; `CCOC(=O)CNC(=O)Nc1c2c(cc3c1CCC3)CCCC2`: more than 20 µM.
For the compound `CC(C)(C)OC(=O)CNC(=O)Nc1c2c(cc3c1CCC3)CCC2`, in data set [1], the IC50 is more than 20 µM.
`CCOC(=O)[C@@H](Cc1ncccn1)NC(=O)Nc1c2c(cc3c1CCC3)CCC2`: the IC50 was determined as 2.7 µM in data set [2] and 4.3 µM in data set [3]. Also, the Papp in data set [4] stood at 8.2 ×10⁻⁶ cm/s. Besides, the remaining at 1 h is 92.4% in data set [5] and 0% in data set [6].
`CCOC(=O)CNC(=O)Nc1c2c(nc3c1CCC3)CCC2`: in data set [1], the IC50 was more than 20 µM.
On to `CN(C)C(=O)CNC(=O)Nc1c2c(cc3c1CCC3)CCC2`, for which the IC50 in data set [1] was more than 20 µM.
With `O=C(O)CNC(=O)Nc1c2c(cc3c1CCC3)CCC2`, in data set [1], the IC50 is more than 20 µM.
Same read-out and setting: next, `CC(C)(O)c1coc(S(=O)(=O)NC(=O)Nc2cccc3c2CCC3)c1`: more than 20 µM.
Consider `CCOC(=O)[C@@H](Cc1cnccn1)NC(=O)Nc1c2c(cc3c1CCC3)CCC2`, for which the Papp in data set [4] is 13.9 ×10⁻⁶ cm/s. Further, the remaining at 1 h turned out to be 79.2% in data set [5] and 0% in data set [6].
For the compound `CCOC(=O)CNC(=O)Nc1c2c(c(Cl)c3c1CCC3)CCC2`, in data set [1], the IC50 is more than 20 µM.
As for `CC(C)(O)c1coc(S(=O)(=O)NC(=O)Nc2ccccc2)c1`, the IC50 in data set [1] was more than 20 µM.
